Test results taken from ChEMBL document CHEMBL1165950, “Design and synthesis of new potent anticancer pyrazoles with high FLT3 kinase inhibitory selectivity” (Bioorg Med Chem, 2010).

Legend:
Format in all cases: functional
[1] = Cytotoxicity against human Hs 578T cells assessed as cell growth at 10 uM; details: read-out: Activity
How it was run: (§1)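 Single-dose NCI-60 screen at 10 µM. Cells were grown in RPMI 1640 with 5% FBS and 2 mM L-glutamine, then treated for 48 h at 37 °C. Protein was measured by SRB staining with absorbance at 515 nm. Percentage growth was recorded, and inhibition percentage was calculated as 100 minus growth percentage.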

[2] = test system: SK-MEL-5; test: Cytotoxicity against human SK-MEL-5 cells assessed as cell growth at 10 uM; details: read-out: Activity
How it was run: (§2)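 NCI-60 screen: cells grown in RPMI 1640 with 5% FBS and 2 mM L-glutamine, plated at 5000–40,000 cells/well according to doubling time, and preincubated 24 h at 37 °C, 5% CO2. The single 10 µM dose (DMSO stock) was added, then incubated 48 h. Cells were TCA-fixed and stained with 0.4% SRB, read at 515 nm, and growth % calculated against time-zero and control plates.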

[3] = test system: NCI/ADR-RES; test: Cytotoxicity against human NCI/ADR-RES cells assessed as cell growth at 10 uM; details: read-out: Activity; how it was run: as §2
[4] = test system: HCC 2998; test: Cytotoxicity against human HCC2998 cells assessed as cell growth at 10 uM; details: read-out: Activity; how it was run: as §1
[5] = test system: MCF7; test: Cytotoxicity against human MCF7 cells assessed as cell growth at 10 uM; details: read-out: Activity; how it was run: as §2
[6] = test system: NCI-H322M; test: Cytotoxicity against human NCI-H322M cells assessed as cell growth at 10 uM; details: read-out: Activity; how it was run: as §2
[7] = test system: SF-539; test: Cytotoxicity against human SF539 cells assessed as cell growth at 10 uM; details: read-out: Activity; how it was run: as §2
[8] = test system: MDA-MB-435; test: Cytotoxicity against human MDA-MB-435 cells assessed as cell growth at 10 uM; details: read-out: Activity; how it was run: as §2
[9] = test system: T47D; test: Cytotoxicity against human T47D cells assessed as cell growth at 10 uM; details: read-out: Activity; how it was run: as §2
[10] = Growth inhibition of human NCI60 cells at 10 uM after 48 hrs by sulforhodamine B assay relative to control; details: NCI60, 48 h, read-out: GI
How it was run: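 Single-dose NCI screen at 10 µM across the 60-line panel, 48 h exposure at 37 °C after a 24 h preincubation. Adherent cells were fixed with cold TCA and stained with 0.4% SRB, and absorbance was read at 515 nm. Inhibition % was taken as 100 minus growth %, and the mean across all lines was reported.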

[11] = test system: OVCAR-8; test: Cytotoxicity against human OVCAR8 cells assessed as cell growth at 10 uM; details: read-out: Activity; how it was run: as §2
[12] = test system: KM12; test: Cytotoxicity against human KM12 cells assessed as cell growth at 10 uM; details: read-out: Activity; how it was run: as §2
[13] = test system: NCI-H226; test: Cytotoxicity against human NCI-H226 cells assessed as cell growth at 10 uM; details: read-out: Activity; how it was run: as §2
[14] = Cytotoxicity against human […] cells assessed as cell growth at 10 uM; details: read-out: Activity; how it was run: as §2
[15] = test system: UACC-62; test: Cytotoxicity against human UACC62 cells assessed as cell growth at 10 uM; details: read-out: Activity; how it was run: as §2
[16] = test system: SR; test: Cytotoxicity against human SR cells assessed as cell growth at 10 uM; details: read-out: Activity; how it was run: as §2
[17] = test system: SN12C; test: Cytotoxicity against human SN12C cells assessed as cell growth at 10 uM; details: read-out: Activity; how it was run: as §2
[18] = test system: BT-549; test: Cytotoxicity against human BT549 cells assessed as cell growth at 10 uM; details: read-out: Activity; how it was run: as §1
[19] = test system: U-251; test: Cytotoxicity against human U251 cells assessed as cell growth at 10 uM; details: read-out: Activity; how it was run: as §2
[20] = test system: SW-620; test: Cytotoxicity against human SW620 cells assessed as cell growth at 10 uM; details: read-out: Activity; how it was run: as §2
[21] = test system: MDA-MB-231; test: Cytotoxicity against human MDA-MB-231 cells assessed as cell growth at 10 uM; details: read-out: Activity; how it was run: as §2
[22] = test system: NCI-H460; test: Cytotoxicity against human NCI-H460 cells assessed as cell growth at 10 uM; details: read-out: Activity; how it was run: as §2
[23] = test system: SK-MEL-28; test: Cytotoxicity against human SK-MEL-28 cells assessed as cell growth at 10 uM; details: read-out: Activity; how it was run: as §2
[24] = test system: PC-3; test: Cytotoxicity against human PC3 cells assessed as cell growth at 10 uM; details: read-out: Activity; how it was run: as §2
[25] = test system: CAKI-1; test: Cytotoxicity against human Caki1 cells assessed as cell growth at 10 uM; details: read-out: Activity; how it was run: as §1
[26] = test system: NCI-H522; test: Cytotoxicity against human NCI-H522 cells assessed as cell growth at 10 uM; details: read-out: Activity; how it was run: as §2
[27] = test system: OVCAR-4; test: Cytotoxicity against human OVCAR4 cells assessed as cell growth at 10 uM; details: read-out: Activity; how it was run: as §2
[28] = test system: SNB-75; test: Cytotoxicity against human SNB75 cells assessed as cell growth at 10 uM; details: read-out: Activity; how it was run: as §2
[29] = test system: HL-60(TB); test: Cytotoxicity against human HL-60(TB) cells assessed as cell growth at 10 uM; details: read-out: Activity
How it was run: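 NCI 60-cell panel screen at a single concentration of 10 µM. Cells are grown in RPMI 1640 with 5% FBS and 2 mM L-glutamine and read by SRB protein staining at 515 nm. Percent growth is measured relative to time-zero and untreated controls; inhibition % is 100 minus growth %.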

[30] = test system: MOLT-4; test: Cytotoxicity against human MOLT4 cells assessed as cell growth at 10 uM; details: read-out: Activity; how it was run: as §2

## Cc1cc(O)cc(-c2nn(CC#N)cc2-c2ccnc(-c3ccccc3)c2)c1
[1]
  growth at 10 µM: 84.6%
[2]
  growth at 10 µM: 75.4%
[3]
  growth at 10 µM: 66.7%
[4]
  growth at 10 µM: 89.2%
[5]
  growth at 10 µM: 53.8%
[6]
  growth at 10 µM: 116%
[7]
  growth at 10 µM: 83.5%
[8]
  growth at 10 µM: 97.8%
[9]
  growth at 10 µM: 59.2%
[10]
  inhibition of growth at 10 µM: 16.4%
[11]
  growth at 10 µM: 70.2%
[12]
  growth at 10 µM: 97.2%
[13]
  growth at 10 µM: 77.7%
[14]
  growth at 10 µM: 84.5%
[15]
  growth at 10 µM: 59.8%
[16]
  growth at 10 µM: 80.3%
[17]
  growth at 10 µM: 77.6%
[18]
  growth at 10 µM: 93.5%
[19]
  growth at 10 µM: 87.4%
[20]
  growth at 10 µM: 87.6%
[21]
  growth at 10 µM: 80.7%
[22]
  growth at 10 µM: 93.3%
[23]
  growth at 10 µM: 85.2%
[24]
  growth at 10 µM: 88.7%
[25]
  growth at 10 µM: 82.4%
[26]
  growth at 10 µM: 57.2%
[27]
  growth at 10 µM: 77.7%
[28]
  growth at 10 µM: 43.2%
[29]
  growth at 10 µM: 78.4%
[30]
  growth at 10 µM: 71%
